Experimental data reported in article PMC6166782 (Science signaling, 2018).
Where two headings read alike, the source gives them in different places.

Key:
[1] = biological target: T1, pHsp72 (Homo sapiens, UniProt P0DMV8, T66S); assay: Isothermal titration calorimetry, nucleotide binding to pHsp72; settings: ITC; ratio of Kd
Target sequence in this assay (P0DMV8 2-641 T66S): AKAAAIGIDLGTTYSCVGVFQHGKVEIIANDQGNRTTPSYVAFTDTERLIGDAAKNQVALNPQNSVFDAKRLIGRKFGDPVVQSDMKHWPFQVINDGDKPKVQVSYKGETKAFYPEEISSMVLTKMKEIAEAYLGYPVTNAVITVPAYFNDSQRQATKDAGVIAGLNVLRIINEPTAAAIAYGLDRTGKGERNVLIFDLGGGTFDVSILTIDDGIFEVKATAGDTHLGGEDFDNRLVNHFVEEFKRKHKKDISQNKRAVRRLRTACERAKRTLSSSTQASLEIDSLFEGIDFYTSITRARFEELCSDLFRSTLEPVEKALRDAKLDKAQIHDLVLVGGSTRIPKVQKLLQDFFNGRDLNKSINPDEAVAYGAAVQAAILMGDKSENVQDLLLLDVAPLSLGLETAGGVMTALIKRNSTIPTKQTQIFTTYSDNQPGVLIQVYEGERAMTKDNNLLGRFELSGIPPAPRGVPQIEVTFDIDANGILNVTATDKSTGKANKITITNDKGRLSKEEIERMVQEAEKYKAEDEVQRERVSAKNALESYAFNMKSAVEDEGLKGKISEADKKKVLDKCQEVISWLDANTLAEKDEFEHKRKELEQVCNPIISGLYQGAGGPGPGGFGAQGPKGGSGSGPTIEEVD

[2] = biological target: T2, unphosphorylated Hsp72 (Homo sapiens, UniProt P0DMV8); assay: Peptide release kinetics in the presence of Hsp110, unphosphorylated Hsp72; type: biochemical; settings: read-out: koff, ATP, excess of unlabeled peptide, Hsp110
Outline: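 Unphosphorylated Hsp72 (50 μM) equilibrated for several hours at room temperature with 20 nM F-NR and 125 μM ADP in Buffer A (pH 7.5, 150 mM KCl, 10 mM MgCl₂). Release triggered by 2 mM ATP (final) with 150 μM unlabelled peptide and 125 μM His-tagged, E. coli-expressed Hsp110. FP (ex 490/em 535 nm, 25°C) every 30 s for 4000 s; koff fitted. Mean ± SEM, six experiments.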
Target sequence in this assay (P0DMV8 whole entry): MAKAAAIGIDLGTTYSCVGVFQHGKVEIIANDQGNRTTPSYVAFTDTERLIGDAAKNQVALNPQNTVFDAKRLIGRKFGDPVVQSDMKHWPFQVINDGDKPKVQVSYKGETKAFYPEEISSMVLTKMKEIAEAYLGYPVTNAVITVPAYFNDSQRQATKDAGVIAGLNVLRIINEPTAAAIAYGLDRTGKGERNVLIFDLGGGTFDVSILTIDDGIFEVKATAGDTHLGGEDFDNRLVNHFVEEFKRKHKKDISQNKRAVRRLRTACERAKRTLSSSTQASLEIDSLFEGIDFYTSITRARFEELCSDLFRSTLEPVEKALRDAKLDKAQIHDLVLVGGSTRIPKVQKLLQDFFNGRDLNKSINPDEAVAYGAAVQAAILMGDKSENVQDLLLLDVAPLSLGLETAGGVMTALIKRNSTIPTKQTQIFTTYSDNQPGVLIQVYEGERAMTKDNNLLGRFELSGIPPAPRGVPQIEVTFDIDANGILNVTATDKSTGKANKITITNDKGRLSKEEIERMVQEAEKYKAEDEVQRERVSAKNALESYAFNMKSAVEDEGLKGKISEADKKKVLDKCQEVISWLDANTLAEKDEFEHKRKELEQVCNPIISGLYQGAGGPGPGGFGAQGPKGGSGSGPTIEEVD

[3] = biological target: T1, pHsp72; assay: Peptide release kinetics in the presence of Hsp110, pHsp72; type: biochemical; settings: read-out: koff, ATP, excess of unlabeled peptide, Hsp110
Outline: (§1)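 50 μM pS66 or unphosphorylated Hsp72 was equilibrated for several hours at room temperature with 20 nM F-NR and 125 μM ADP in Hepes–KOH pH 7.5 buffer (10 mM MgCl₂, 2 mM DTT). ATP was then added to 2 mM final, with 150 μM unlabelled peptide and 125 μM Hsp110. FP (ex 490/em 535 nm, 25°C) was read every 30 s for 4000 s. koff given as mean ± SEM of six experiments.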
Target sequence in this assay (P0DMV8 whole entry T66S): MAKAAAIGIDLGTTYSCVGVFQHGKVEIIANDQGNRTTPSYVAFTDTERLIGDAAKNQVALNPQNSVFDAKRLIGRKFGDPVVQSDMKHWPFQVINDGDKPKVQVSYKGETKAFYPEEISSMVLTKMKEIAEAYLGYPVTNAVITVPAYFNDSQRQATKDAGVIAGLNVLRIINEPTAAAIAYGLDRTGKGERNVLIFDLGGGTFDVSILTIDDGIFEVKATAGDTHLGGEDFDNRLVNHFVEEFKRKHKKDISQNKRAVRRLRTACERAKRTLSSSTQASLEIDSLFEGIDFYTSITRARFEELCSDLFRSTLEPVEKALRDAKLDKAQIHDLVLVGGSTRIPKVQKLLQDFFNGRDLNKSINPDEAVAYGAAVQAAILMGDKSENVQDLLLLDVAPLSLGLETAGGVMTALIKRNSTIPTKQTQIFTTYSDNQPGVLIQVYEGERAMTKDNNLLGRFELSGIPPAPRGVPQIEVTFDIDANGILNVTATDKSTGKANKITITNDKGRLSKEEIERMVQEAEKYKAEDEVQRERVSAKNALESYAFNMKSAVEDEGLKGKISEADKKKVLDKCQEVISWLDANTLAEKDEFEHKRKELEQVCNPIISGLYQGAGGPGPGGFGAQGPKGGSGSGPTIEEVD

[4] = biological target: T2, unphosphorylated Hsp72; assay: Kinetics of substrate peptide release, unphosphorylated Hsp72; type: biochemical; settings: pH 7.5, read-out: koff, excess of unlabeled peptide (ADP state)
Outline: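 Hsp72 (50 μM) preloaded at room temperature with F-NR in 125 μM ADP, Buffer A (25 mM Hepes-KOH pH 7.5, 150 mM KCl, 10 mM MgCl₂, 2 mM DTT). ADP state: 40 nM F-NR, >5 h, then chased with 150 μM unlabelled NR. ATP state: 20 nM F-NR, then 2 mM ATP plus 150 μM unlabelled peptide. FP read over time at 25°C; koff fitted. Mean ± SEM, four (ADP) or five (ATP) runs.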
Target sequence in this assay (P0DMV8 whole entry): as the sequence (P0DMV8 whole entry) above

[5] = biological target: T1, pHsp72; assay: Kinetics of substrate peptide release, pHsp72; type: biochemical; settings: pH 7.5, read-out: koff, excess of unlabeled peptide (ADP state)
Outline: (§2)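 50 μM Hsp72 (pS66 or unphosphorylated) was pre-equilibrated at room temperature with F-NR and 125 μM ADP in Hepes–KOH pH 7.5 buffer with 10 mM MgCl₂. ADP state: 40 nM F-NR for over 5 h, then 150 μM unlabelled NR. ATP state: 20 nM F-NR, then 2 mM ATP plus 150 μM unlabelled peptide, read every 30 s for 4000 s (mean ± SEM, five assays). FP at 25°C; koff was fitted.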
Target sequence in this assay (P0DMV8 whole entry T66S): as the sequence (P0DMV8 whole entry T66S) above

[6] = biological target: T2, unphosphorylated Hsp72; assay: Fluorescence polarization peptide binding, unphosphorylated Hsp72
Outline: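 Unphosphorylated Hsp72 serially diluted in Buffer A (pH 7.5, 10 mM MgCl₂). ADP state: 125 μM ADP plus 20 nM F-NR, several hours at room temperature to equilibrium. ATP state: 2 mM ATP for 2 min, then 20 nM F-NR, read after 10 min. FP at 25°C, ex 490/em 535 nm. Kd from one-site nonlinear fit; ATP Kd divided by ADP Kd.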
Target sequence in this assay (P0DMV8 whole entry): as the sequence (P0DMV8 whole entry) above

[7] = biological target: T2, unphosphorylated Hsp72; assay: ATP mediated substrate release assay, unphosphorylated Hsp72; type: biochemical; settings: 100 μM VER-155008, 2 mM ATP; Fig. S7, C to E
Outline: (§3)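 Full-length Hsp72 (unphosphorylated, or pSer66 genetically encoded in E. coli) at 50 μM was equilibrated at room temperature for several hours with 20 nM F-NR or F-ALLQ peptide and 125 μM ADP in Buffer A (Hepes-KOH pH 7.5, 10 mM MgCl₂, 2 mM DTT). ATP was added to 2 mM final, with 100 μM VER-155008 included. FP (ex 490/em 535 nm, 25°C) was read before ATP, then every 30 s for 4000 s.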
Target sequence in this assay (P0DMV8 2-641): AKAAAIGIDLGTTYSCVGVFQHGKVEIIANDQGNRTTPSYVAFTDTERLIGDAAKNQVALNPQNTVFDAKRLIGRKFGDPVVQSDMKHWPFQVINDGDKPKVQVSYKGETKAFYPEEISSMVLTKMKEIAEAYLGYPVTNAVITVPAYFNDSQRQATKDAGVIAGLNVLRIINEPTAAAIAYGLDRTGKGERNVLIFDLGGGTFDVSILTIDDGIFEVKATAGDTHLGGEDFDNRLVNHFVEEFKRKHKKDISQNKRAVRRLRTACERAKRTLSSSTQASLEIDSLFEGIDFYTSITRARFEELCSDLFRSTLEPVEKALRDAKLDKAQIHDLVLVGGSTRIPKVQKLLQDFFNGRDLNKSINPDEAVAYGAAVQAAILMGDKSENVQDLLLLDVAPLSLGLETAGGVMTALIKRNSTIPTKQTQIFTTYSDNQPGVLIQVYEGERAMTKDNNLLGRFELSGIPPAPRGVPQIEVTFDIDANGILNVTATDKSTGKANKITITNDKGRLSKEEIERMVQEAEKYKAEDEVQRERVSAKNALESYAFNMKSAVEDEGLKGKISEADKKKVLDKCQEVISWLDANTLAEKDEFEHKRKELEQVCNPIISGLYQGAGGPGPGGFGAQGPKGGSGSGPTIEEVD

[8] = test system: spindle assembly; settings: ref [9]; cited from earlier work
[9] = biological target: T1, pHsp72; assay: ATP mediated substrate release assay, pHsp72; type: biochemical; settings: 100 μM VER-155008, 2 mM ATP; Fig. S7, C to E; protein form not given
Outline: as §3
Target sequence in this assay (P0DMV8 2-641 T66S): as the sequence (P0DMV8 2-641 T66S) above

[10] = biological target: fluorescein-labeled NR peptide (F-NR); assay: fluorescence polarisation
[11] = biological target: fluorescein-labeled NR peptide (F-NR); assay: fluorescence polarisation; remark: listed apart in the source
[12] = test system: mitotic spindle; settings: ref [9]; cited from earlier work
[13] = test system: spindle poles, HeLa cells; assay: FRAP of GFP-Hsp72 at spindle poles; type: cell-based; settings: one spindle pole bleached; average of 4-5 cells from 2 experiments
[14] = test system: pHsp72; assay: Peptide release kinetics in the presence of Hsp110, pHsp72; type: biochemical; settings: ATP, Hsp110 and unlabeled substrate peptide
Outline: as §1

[15] = test system: pHsp72; assay: Kinetics of substrate peptide release, pHsp72; type: biochemical
Outline: as §2

Chain of Heat shock protein 72 (Hsp72), unphosphorylated, full-length (P0DMV8 whole entry): as the sequence (P0DMV8 whole entry) above

## Nc1ncnc2c1ncn2[C@@H]1O[C@H](COP(=O)(O)OP(=O)(O)O)[C@@H](O)[C@H]1O [ADP, adenosine diphosphate]
[1]
  fold tighter nucleotide binding, pHsp72 vs unphosphorylated Hsp72: ten times more tightly

## Nc1ncnc2c1ncn2[C@@H]1O[C@H](COP(=O)(O)OP(=O)(O)NP(=O)(O)O)[C@@H](O)[C@H]1O [AMP-PNP, adenylyl-imidodiphosphate]
[1]
  fold tighter nucleotide binding, pHsp72 vs unphosphorylated Hsp72: 3.6 fold

## Nc1ncnc2c1ncn2[C@@H]1O[C@H](COP(=O)(O)OP(=O)(O)OP(=O)(O)O)[C@@H](O)[C@H]1O [ATP, adenosine triphosphate]
[1]
  fold tighter nucleotide binding, pHsp72 vs unphosphorylated Hsp72: twice as tightly

## CC(C)C[C@H](NC(=O)[C@H](CCCNC(=N)N)NC(=O)[C@H](CC(N)=O)NC(=O)c1ccc2c(c1)C(=O)OC21c2ccc(O)cc2Oc2cc(O)ccc21)C(=O)N[C@@H](CC(C)C)C(=O)N[C@@H](CC(C)C)C(=O)N[C@H](C(=O)NCC(=O)O)[C@@H](C)O [F-NR]
[2]
  koff: 0.0673 ± 0.0077 s⁻¹
[3]
  koff: 0.0252 ± 0.0017 s⁻¹
[4]
  koff: 0.00123 ± 4e-05 s⁻¹
[5]
  koff: 0.00079 ± 3e-05 s⁻¹
[6]; unphosphorylated Hsp72, ATP vs ADP, ratio of Kd
  factor by which ATP weakened peptide interaction vs ADP: 40

## N#Cc1ccc(COC[C@H]2O[C@@H](n3c(NCc4ccc(Cl)c(Cl)c4)nc4c(N)ncnc43)[C@H](O)[C@@H]2O)cc1 [VER-155008]
[7]
  fold reduction of ATP substrate release rate: ~ 8.6 fold
[8]
  effect on spindle assembly: disrupted spindle assembly
[9]
  increase of ATP-mediated rate of release of substrate peptide: ~ 2.6
[6]; 100 μM VER-155008, DMSO control, Fig. S7, form of Hsp72 not stated
  effect on binding of peptide substrate: did not affect the binding of peptide substrate

## Heat shock protein 72 (Hsp72), unphosphorylated, full-length (from UniProt P0DMV8 1-641) (natural protein)
[10]
  Kd: 157 µM
[11]
  Kd: 3.95 µM

## T66A
[12]
  localization to the spindle: did not localize to the spindle
[8]
  effect on spindle assembly: causes defects in spindle assembly

## T66E
[13]
  FRAP recovery: very little recovery
[8]
  effect on spindle assembly: can rescue the defects in spindle assembly due to NEK6 depletion

## pHsp72: full-length Hsp72 with incorporation of pSer^66
[14]
  fold slower peptide release rate, pHsp72 vs Hsp72, in presence of Hsp110: ~ 2.7 fold
[15]; ADP state
  times slower peptide release rate, pHsp72 vs unphosphorylated: ~ 1.5 times
[15]; ATP state
  times slower peptide release rate, pHsp72 vs unphosphorylated: ~ 8 times

## pSer^66-Hsp72 (pHsp72), full-length, with genetically encoded phosphoserine at position 66 (from UniProt P0DMV8 1-641) (natural protein)
[10]
  Kd: 27.6 µM
